# From article PMC6899483 (ChemMedChem, 2019)
# “And” between values parts separate entries of the source, which are not always exact repeats. Equal values may be shown once.
# What was measured:
# Pf (3D7) = test: Plasmodium falciparum screening; type: cell-based
# Summary of the method: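 Asexual intraerythrocytic P. falciparum 3D7 grown in expired human transfusion red cells. EC50 is reported with its 95% confidence interval, and n is the number of screening replicates.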
# HepG2 = test: mammalian cell growth inhibition assay; type: cell-based; details: Homo sapiens, HepG2, read-out: EC50 HepG2, mammalian cell counter-screen
# Summary of the method: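 HepG2 counter-screen values are EC50s, each with its number of screening replicates (n) and a 95% confidence interval.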
# [1] = mouse microsomal clearance; type: in vitro ADME; details: mouse liver microsomes
# Summary of the method: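 Intrinsic clearance is measured in mouse liver microsomes and expressed as mL min−1 (g liver)−1.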
smiles,measurement,setting,value
"Cc1ccc(NC(C)(C)C(=O)Nc2ccc(F)c(Cl)c2)cc1S(=O)(=O)N1CCOCC1 [Compound 28, N-(3-chloro-4-fluorophenyl)-2-methyl-2-{[4-methyl-3-(morpholinosulfonyl)phenyl]amino}propanamide]",improvement in antimalarial potency relative to compound 1,Pf (3D7); Pf (3D7),~20 fold and > 10 fold
same,EC50,"Pf (3D7); Plasmodium falciparum, 3D7, read-out: EC50 Pf (3D7)",7 nM
same,EC50,HepG2,> 25000 nM
same,Mouse microsomal CLint,[1],> 50 mL min^−1 (g liver)^−1
